In ChEMBL document CHEMBL4373631, “Design, synthesis and evaluation of PD176252 analogues for ameliorating cisplatin-induced nephrotoxicity” (Medchemcomm, 2019) one finds viability, Activity and inhibition data, which are given here for three compounds.

Series [1] deals with HK-2. As to the kind of experiment: Protection against cisplatin-induced cell death in human HK2 cells assessed as increase in survival rate at 4 uM preincubated for 6 hrs followed by cisplatin addition measured after 24 hrs by MTT assay relative to control. The series is classed as functional. As to conditions: read-out: Survival. In outline:
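HK2 cells starved overnight in DMEM/F12 with 0.5% FBS, pretreated with compound for 6 h, then exposed to cisplatin (20 μM) for 24 h. Compounds from 5 mM DMSO stocks. Viability by MTT: 0.5 mg/mL final, 4 h at 37°C, formazan dissolved in DMSO, absorbance at 492 nm. Three to four independent experiments.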

Series [2] relates to HK-2. Briefly: Protection against cisplatin-induced cell death in human HK2 cells assessed as increase in survival rate preincubated for 6 hrs followed by cisplatin addition measured after 24 hrs by MTT assay. Type of series: functional, cell-based.
The subject of series [3] is HK-2. Briefly: Cytotoxicity against human HK2 cells assessed as reduction in cell viability at 1 to 256 uM after 24 hrs by MTT assay. Type of series: cell-based. As to conditions: hk-2, 24 h. In outline:
(§1)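 MTT cytotoxicity read-out on HK2 cells. Medium was changed, MTT in PBS added to a final 0.5 mg/mL, and plates incubated 4 h at 37°C. Medium was then removed, formazan dissolved in DMSO, and absorbance read at 492 nm.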
For orientation: Tetrazolium dyes change colour on reduction, which living cells bring about.

Series [4] concerns HK-2. As to the kind of experiment: Antiinflammatory activity in human HK2 cells assessed as suppression of cisplatin-induced TNF-alpha mRNA level at 4 uM by SYBR-green based RT-PCR analysis. Type of series: functional, cell-based. In outline: (§2)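 Overnight starvation of HK2 cells in DMEM/F12 with 0.5% FBS, then 6 h compound pretreatment before cisplatin 20 μM. Cells harvested after 24 h. Total RNA extracted with an RNeasy kit, and MCP-1, TNF-α or IL-6 mRNA quantified by real-time PCR. Three to four independent experiments.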

Series [5] relates to HK-2. Briefly: Antiinflammatory activity in human HK2 cells assessed as suppression of cisplatin-induced IL-6 mRNA level at 4 uM by SYBR-green based RT-PCR analysis. The series is classed as functional, cell-based. The gist of the method:
as §2

The test system of series [6] is HK-2. Briefly: Antiinflammatory activity in human HK2 cells assessed as suppression of cisplatin-induced MCP-1 mRNA level at 4 uM by SYBR-green based RT-PCR analysis. Type of series: functional, cell-based. The gist of the method:
as §2

The test system of series [7] is HK-2. Briefly: Antiinflammatory activity in human HK2 cells assessed as suppression of cisplatin-induced TNF-alpha […] level at 4 uM by ELISA. Type of series: functional, cell-based. In outline: (§3)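 HK2 cells starved overnight in DMEM/F12 with 0.5% FBS, pretreated with compound 6 h, then cisplatin 20 μM added. After 24 h, cytokine protein in the culture medium was measured with human TNF-α, IL-6 or MCP-1 ELISA kits per manufacturer's instructions. Three to four independent experiments.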
In general terms: In an ELISA, binding on a coated surface is turned into a signal by an enzyme label.

For series [8], the system named is HK-2. Briefly: Antiinflammatory activity in human HK2 cells assessed as suppression of cisplatin-induced IL-6 […] level at 4 uM by ELISA. Type of series: functional, cell-based. In outline: as §3
Series [9] relates to HK-2. Briefly: Antiinflammatory activity in human HK2 cells assessed as suppression of cisplatin-induced MCP-1 […] level at 4 uM by ELISA. The series is classed as functional, cell-based. In outline: as §3
For series [10], the target named is Transcription factor p65 (Homo sapiens) (UniProt Q04206). As to the kind of experiment: Inhibition of cisplatin-induced NF-kappaB p65 phosphorylation in human HK2 cells at 4 uM by Western blot analysis. Type of series: cell-based. The gist of the method: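 HK2 cells starved overnight in DMEM/F12 with 0.5% FBS, pretreated 6 h with compound, then given cisplatin 20 μM for 24 h. Lysates made in ice-cold RIPA buffer and protein measured by BCA. Run on 10% SDS-PAGE, transferred to nitrocellulose, primary antibodies 18 h at 4°C, IRDye 800 secondary 1.5 h at room temperature.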

For series [11], the system named is HK-2. As to the kind of experiment: Cytotoxicity against human HK2 cells assessed as reduction in cell viability after 24 hrs by MTT assay. Type of series: cell-based. As to conditions: hk-2, 24 h. In outline: as §1

The source made the active and inactive calls. The calls are words filed in the database; no cut-off is given here.

Sequence of Transcription factor p65 (Homo sapiens) (Q04206 whole entry): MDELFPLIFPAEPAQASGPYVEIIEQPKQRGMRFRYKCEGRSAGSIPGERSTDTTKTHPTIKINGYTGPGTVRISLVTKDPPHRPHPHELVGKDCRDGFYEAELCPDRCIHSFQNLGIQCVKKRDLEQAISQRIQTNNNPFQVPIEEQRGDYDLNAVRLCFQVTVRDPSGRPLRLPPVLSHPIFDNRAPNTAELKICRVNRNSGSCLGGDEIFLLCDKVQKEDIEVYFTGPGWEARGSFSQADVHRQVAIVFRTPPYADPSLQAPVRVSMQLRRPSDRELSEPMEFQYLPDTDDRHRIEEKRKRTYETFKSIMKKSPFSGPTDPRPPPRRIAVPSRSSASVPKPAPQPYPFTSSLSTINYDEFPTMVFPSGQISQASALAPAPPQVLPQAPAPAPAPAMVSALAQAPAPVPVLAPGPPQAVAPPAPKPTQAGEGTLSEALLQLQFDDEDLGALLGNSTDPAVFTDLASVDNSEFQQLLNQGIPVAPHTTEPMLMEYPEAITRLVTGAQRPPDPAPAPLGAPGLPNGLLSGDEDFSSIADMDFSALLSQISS

Turning to `Cc1ccc(CC(=O)N[C@@H](Cc2ccccc2)C(=O)NCCn2ccnc2)cc1`, the viability at 4 µM in the series with HK-2 [1] was over 40%. Moreover, the Activity entry with HK-2 [2] was “Dose-dependent effect”; in the series with HK-2 [3] it was “Non-Toxic”. Besides, the outcome with HK-2 [4], in the series with HK-2 [5], in the series on HK-2 [6], in the series on HK-2 [7], in the series on HK-2 [8] and in the series on HK-2 [9] was Active. For the same compound, the inhibition result in [10] is “Active”.
Regarding `O=C(Cc1ccc(F)cc1)N[C@@H](Cc1ccc(O)cc1)C(=O)NCCN1CCOCC1`, the viability at 4 µM in the series on HK-2 [1] was over 30%. The Activity result in the series with HK-2 [2] was “Dose-dependent effect”; with HK-2 [3] it was “Non-Toxic”. Further, the result in the series on HK-2 [4], in the series on HK-2 [5] and in the series with HK-2 [6] was Active.
For the compound `COc1ccc(C2(CNC(=O)[C@](C)(Cc3c[nH]c4ccccc34)NC(=O)Nc3ccc([N+](=O)[O-])cc3)CCCCC2)nc1`, the Activity entry with HK-2 [11] is reported as “Toxic”. Further, the result with HK-2 [4], in the series on HK-2 [5], in the series on HK-2 [6], in the series with HK-2 [7], in the series on HK-2 [8] and in the series with HK-2 [9] was Active. Also, the inhibition entry in series [10] was “Active”.
